Counter-ions that a name gives are not always drawn.
System: RAW264.7
Assay: Antiinflammatory activity against mouse RAW264.7 cells assessed as inhibition of LPS-induced NO production pretreated for 30 mins followed by LPS stimulation measured after 24 hrs by Griess reagent based assay
Format: functional, cell-based
Conditions: not given
Summary of the method: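 Supernatant mixed 1:1 with Griess reagent for 10 min, absorbance read at 540 nm. DMSO final ≤0.1%. Aminoguanidine hydrochloride served as positive control. Run in triplicate; IC50 given as mean ± SD (n = 3).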

First: CC(C)c1cc2c(c(O)c1O)[C@@]1(C)CCCC(C)(C)[C@@H]1CC2=O [DEMETHYLCRYPTOJAPONOL]
Second: C[C@@H](CO)c1cc2c(c(O)c1O)[C@@]1(C)CCCC(C)(C)[C@@H]1CC2=O
The IC50 of the first is lower: 15.5 µM for the first, over 50 µM for the second.

`CC1=C(C)C2=CC(=O)c3c(O)c4c(c(O)c3[C@@]2(C)CC1=O)O[C@@H](C)C4` and `CC1=C(C)C2=CC(=O)c3c(O)c4c(c(O)c3[C@@]2(C)CC1=O)O[C@@H](C)[C@@H]4O` are within 1.5-fold of each other in IC50: 31.4 µM for the first, 38.6 µM for the second.

`COC1=C2C(C)(C)C(=O)CC[C@]2(C)c2c(O)c3c(c(O)c2C1=O)C[C@H](C)O3` and `C[C@H]1Cc2c(O)c3c(c(O)c2O1)[C@@]1(C)CCC(=O)C(C)(C)C1=C(O)C3=O` [TEUVINCENONE A] cannot be ordered by IC50: over 50 µM for the first, over 50 µM for the second.

`C=C1C(C)=CC[C@]2(C)c3c(cc(CC(C)O)c(O[C@@H]4O[C@H](CO)[C@@H](O)[C@H](O)[C@H]4O)c3O)C(=O)C[C@@H]12` (some centres undefined) and `CC(CO)c1cc2c(c(O)c1O[C@@H]1O[C@H](CO)[C@@H](O)[C@H](O)[C@H]1O)[C@@]1(C)CC[C@H](O)C(C)(C)[C@@H]1CC2` (some centres undefined) cannot be ordered by IC50: over 50 µM for the first, over 50 µM for the second.

Compared with `Cc1cc2c(O)c3c(c(O)c2o1)[C@@]1(C)CCC(=O)C(C)(C)[C@@H]1CC3=O`, `C[C@H]1Cc2c(O)c3c(c(O)c2O1)[C@@]1(C)CCC(=O)C(C)(C)[C@@H]1CC3=O` is higher in IC50: 6 µM for the first, over 50 µM for the second. The first is the more potent here.

`C=C1C2=CC(=O)c3c(O)c4c(c(O)c3[C@@]2(C)CC[C@@]1(C)O)OC(C)C4` (some centres undefined) and `C[C@H]1Cc2c(O)c3c(c(O)c2O1)[C@@]1(C)CC[C@]2(C)O[C@]2(C)C1=CC3=O` cannot be ordered by IC50: over 50 µM for the first, over 50 µM for the second.

First: CC1=C(C)C2=CC(=O)C3=C(C(=O)[C@]4(Oc5c([C@H](C)CO)cc6c(c5O4)[C@]4(C)CCCC(C)(C)[C@H]4CC6=O)[C@@]4(O)C[C@H](C)O[C@]34O)[C@]2(C)CC1
Second: CC(O)Cc1cc2c(c(O)c1O)[C@@]1(C)CCCC(C)(C)[C@@H]1CC2=O (some centres undefined)
The IC50 of the first is lower: 5.6 µM for the first, over 50 µM for the second.

Going from `COC1=C2C(C)(C)CCC[C@]2(C)c2c(O)c3c(c(O)c2C1=O)C[C@H](C)O3` to `COC1=C2C(C)(C)CCC[C@]2(C)c2c(O)c3c(c(O)c2C1=O)C[C@H](CO)O3`, the IC50 falls from over 50 µM to 35.6 µM. The second is the more potent here.

`CC1(C)CCC[C@]2(C)c3c(O)c4c(c(O)c3C(=O)C[C@@H]12)C[C@H](CO)O4` and `C[C@@]12C[C@@H]1CC[C@]1(C)c3c(O)c4c(c(O)c3C(=O)C[C@@H]21)C[C@H](CO)O4` cannot be ordered by IC50: over 50 µM for the first, over 50 µM for the second.

First: COC1=C2C(C)(C)C(=O)CC[C@]2(C)c2c(c(O)c3cc(C)oc3c2O)C1=O
Second: Cc1cc2c(O)c3c(c(O)c2o1)[C@@]1(C)CCC(=O)C(C)(C)C1=C(O)C3=O
The IC50 of the first is lower: 31.1 µM for the first, over 50 µM for the second.

`CC(C)c1cc2c(c(O)c1O[C@@H]1O[C@H](CO)[C@@H](O)[C@H](O)[C@H]1O)[C@@]1(C)CCC[C@](C)(C(=O)O[C@@H]3O[C@H](CO)[C@@H](O)[C@H](O)[C@H]3O)[C@@H]1CC2` and `CC(C)c1cc2c(c(O)c1O[C@@H]1O[C@H](CO)[C@@H](O)[C@H](O)[C@H]1O)[C@@]1(C)CC[C@H](O[C@@H]3O[C@H](CO)[C@@H](O)[C@H](O)[C@H]3O)C(C)(C)[C@@H]1CC2` cannot be ordered by IC50: over 50 µM for the first, over 50 µM for the second.

Compared with `CC1=C(C)C2=CC(=O)c3c(O)c4c(c(O)c3[C@@]2(C)CC1)O[C@@H](C)[C@@H]4O`, `CC1=C(C)[C@@H](O)C[C@@]2(C)C1=CC(=O)c1c(O)c3c(c(O)c12)O[C@@H](C)C3` is lower in IC50: over 50 µM for the first, 6.5 µM for the second. The second is the more potent here.

First: CC(C)c1cc2c(c(O)c1O)[C@@]1(C)CCCC(C)(C)[C@@H]1[C@@H](O)C2=O [6-ALPHA-HYDROXYDEMETHYL-CRYPTOJAPONOL]
Second: COC1=C2C(C)(C)CCC[C@]2(C)c2c(c(O)c3cc(CO)oc3c2O)C1=O
The IC50 of the first is 1.7-fold lower: 9.4 µM for the first, 16.1 µM for the second.

Going from `COC(=O)C1=C(C)C2=CC(=O)c3c(O)c4c(c(O)c3[C@@]2(C)CC1)O[C@@H](C)C4` to `C[C@H]1Cc2c(O)c3c(c(O)c2O1)[C@@]1(C)CCC2=C(COC2=O)C1=CC3=O`, the IC50 falls from over 50 µM to 28.9 µM. The second is the more potent here.

`CC1=C(C)C2=CC(=O)c3c(c(O)c4oc(C)cc4c3O)[C@@]2(C)CC1=O` and `CC1=C(CO)C2=CC(=O)c3c(c(O)c4oc(C)cc4c3O)[C@@]2(C)CC1=O` cannot be ordered by IC50: over 50 µM for the first, over 50 µM for the second.

First: CC1(C)CCC[C@@]2(C)C1=C(O)C(=O)c1c(O)c3c(c(O)c12)O[C@@H](CO)C3 [VILLOSIN C]
Second: CC1=C(C)[C@@H](O)C[C@@]2(C)C1=CC(=O)c1c2c(O)c2oc(C)cc2c1O
The IC50 of the first is lower: 15.5 µM for the first, over 50 µM for the second.

Compared with `CC1=C(C)C2=CC(=O)[C@@]34O[C@@]3(C(=O)c3oc(C)cc3C4=O)[C@@]2(C)CC1`, `N=C(N)NN` [PIMAGEDINE HYDROCHLORIDE] is 2.5-fold higher in IC50: 10.6 µM for the first, 26.2 µM for the second.

System: not listed separately
Assay: Cytotoxicity against mouse RAW264.7 cells assessed as cell survival at 25 uM
Format: cell-based
Conditions: read-out: Survival

`CC1=C(CO)C(=O)C[C@@]2(C)C1=CC(=O)c1c(O)c3c(c(O)c12)O[C@@H](C)C3` and `CC1=C(CO)CC[C@@]2(C)C1=CC(=O)c1c(O)c3c(c(O)c12)O[C@@H](C)C3` cannot be ordered by viability at 25 µM: under 15% for the first, under 15% for the second.

`CC1=C(C)[C@H](O)C[C@@]2(C)C1=CC(=O)c1c2c(O)c2oc(C)cc2c1O` and `CC1=C(C)C2=CC(=O)c3c(c(O)c4oc(C)cc4c3O)[C@@]2(C)CC1` cannot be ordered by viability at 25 µM: under 15% for the first, under 15% for the second.

`CC1=C(C)C2=CC(=O)C3=C(C(=O)c4oc(C)cc4C3=O)[C@@]2(C)CC1` and `CC1=C(C)C2=CC(=O)c3c(O)c4c(c(O)c3[C@@]2(C)CC1)O[C@@H](C)C4` cannot be ordered by viability at 25 µM: under 15% for the first, under 15% for the second.

`C[C@H]1Cc2c(O)c3c(c(O)c2O1)[C@@]1(C)CC[C@H](O)C(C)(C)[C@@H]1CC3=O` and `CC1=C(C)[C@H](O)C[C@@]2(C)C1=CC(=O)c1c(O)c3c(c(O)c12)O[C@@H](C)C3` cannot be ordered by viability at 25 µM: under 15% for the first, under 15% for the second.

`CC1(C)CCC[C@@]2(C)C1=CC(=O)c1c(O)c3c(c(O)c12)O[C@@H](CO)C3` and `CC1=C(C=O)CC[C@@]2(C)C1=CC(=O)c1c(O)c3c(c(O)c12)O[C@@H](C)C3` cannot be ordered by viability at 25 µM: under 15% for the first, under 15% for the second.
